ChEMBL document CHEMBL1123819, “Synthesis and antifungal activity of a series of novel 1,2-disubstituted propenones” (1987)
Values after ≈ are worked out from the molar mass of the structure shown.

How the values were obtained:
Assay type in all cases: functional
Trichophyton benhamiae = assay: Antifungal activity against Trichophyton asteroides was determined in vitro
Method in brief: (§1)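 Broth microdilution in Sabouraud's glucose broth; MIC read as the fungistatic end point. Final inocula were 1 × 10^5 cells/mL for the yeast and 1 × 10^5 conidia/mL for the mould and the dermatophyte.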

Candida albicans [1] = assay: (§2) Antifungal activity against Candida albicans was determined in vitro; method in brief: as §1
Aspergillus fumigatus = assay: Antifungal activity against Aspergillus fumigatus was determined in vitro; method in brief: as §1
Candida albicans [2] = assay: as §2; remark: listed apart in the source
Method in brief: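 MIC by broth microdilution in microtiter plates. Final inoculum 1 × 10^5 yeast cells per mL of Sabouraud's glucose broth. Fungistatic activity was assessed.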

Row | Compound | MIC (Trichophyton benhamiae) [µg/mL] | MIC (Candida albicans [1]) [µg/mL] | MIC (Aspergillus fumigatus) [µg/mL] | MIC (Candida albicans [2]) [µg/mL]
1 | O=C(/C(=C/c1ccc(F)cc1)n1ccccc1=O)c1ccc(Cl)cc1 | 12.5 (≈ 35.3 µM) | > 100 | > 100 | 
2 | C=C(C(=O)c1ccc(Cl)cc1)n1ncc2ccccc2c1=O | 1.6 (≈ 5.15 µM) | 0.8 (≈ 2.57 µM) | 6.3 (≈ 20.3 µM) | 
3 | C=C(C(=O)c1ccc(Cl)cc1Cl)n1ccccc1=O | 0.8 (≈ 2.72 µM) | 0.8 (≈ 2.72 µM) | 25 (≈ 85 µM) | 
4 | C=C(C(=O)c1ccccc1OC)n1ccccc1=O | 1.6 (≈ 6.27 µM) | 3.1 (≈ 12.1 µM) | > 100 | 
5 | C=C(CN(C)C)C(=O)c1ccc(Cl)cc1 | 6.3 (≈ 28.2 µM) | 12.5 (≈ 55.9 µM) | 12.5 (≈ 55.9 µM) | 
6 | C=C(C(=O)c1ccc(Cl)cc1)n1c(=O)ccc2ccccc21 | 0.2 (≈ 0.646 µM) | 3.1 (≈ 10 µM) | 1.6 (≈ 5.17 µM) | 
7 | C=C(Cn1cccn1)C(=O)c1ccc(-c2ccccc2)cc1 | 0.8 (≈ 2.77 µM) | 6.3 (≈ 21.8 µM) | 12.5 (≈ 43.4 µM) | 
8 | C=C(C(=O)c1ccc(Cl)cc1)n1cc(C)ccc1=O | 0.8 (≈ 2.92 µM) | 0.8 (≈ 2.92 µM) | 3.1 (≈ 11.3 µM) | 
9 | C=C(C(=O)c1ccc(F)cc1)c1ccc(Cl)cc1Cl | 0.4 (≈ 1.36 µM) | 3.1 (≈ 10.5 µM) | 12.5 (≈ 42.4 µM) | 
10 | C=C(Cn1ccccc1=O)C(=O)c1ccc(OC)cc1 | 6.3 (≈ 23.4 µM) | 25 (≈ 92.8 µM) | 100 (≈ 371 µM) | 
11 | C=C(C(=O)c1ccc(C(=O)OC)cc1)n1ccccc1=O | 3.1 (≈ 10.9 µM) | 3.1 (≈ 10.9 µM) | 50 (≈ 177 µM) | 
12 | C=C(C(=O)c1cccs1)c1ccc(Cl)cc1 | 0.1 (≈ 0.402 µM) | 3.1 (≈ 12.5 µM) | 3.1 (≈ 12.5 µM) | 
13 | CC(C(=O)c1ccc(Cl)cc1)n1ccccc1=O (stereo unspecified) | > 100 | > 100 | > 100 | 
14 | C=C(C(=O)c1ccc(Cl)cc1)n1c(=O)n(C)c2ccccc21 | 0.4 (≈ 1.28 µM) | 1.6 (≈ 5.12 µM) | 1.6 (≈ 5.12 µM) | 
15 | O=C(c1ccc(Cl)cc1)C(CO)n1cnc2ccccc2c1=O (stereo unspecified) | 0.8 (≈ 2.43 µM) | 0.8 (≈ 2.43 µM) | 6.3 (≈ 19.2 µM) | 
16 | C=C(Cn1c(=O)ccc2ccccc21)C(=O)c1ccc(Cl)cc1 | 3.1 (≈ 9.57 µM) | 25 (≈ 77.2 µM) | 100 (≈ 309 µM) | 
17 | C=C(Cn1ccccc1=O)C(=O)c1ccc(Cl)cc1 | 0.8 (≈ 2.92 µM) | 1.6 (≈ 5.85 µM) | 25 (≈ 91.3 µM) | 
18 | C=C(C(=O)N1CCOCC1)c1ccc(Cl)cc1Cl | > 100 | > 100 | > 100 | 
19 | C=C(C(=O)c1cccs1)c1ccccc1 | 0.2 (≈ 0.933 µM) | 1.6 (≈ 7.47 µM) | 1.6 (≈ 7.47 µM) | 

Row | Compound | MIC (Trichophyton benhamiae) [µg/mL] | MIC (Candida albicans [1]) [µg/mL] | MIC (Aspergillus fumigatus) [µg/mL] | MIC (Candida albicans [2]) [µg/mL]
20 | CC/C=C(\C(=O)c1ccc(Cl)cc1)n1ccccc1=O | 25 (≈ 86.9 µM) | > 100 | > 100 | 
21 | C=C(C(=O)c1ccc(Cl)cc1)n1cc(C(=O)OC)ccc1=O | 0.8 (≈ 2.52 µM) | 0.8 (≈ 2.52 µM) | 3.1 (≈ 9.76 µM) | 
22 | C=C(C(=O)c1ccc(Cl)cc1Cl)c1ccc(Cl)cc1Cl | 0.4 (≈ 1.16 µM) | 6.3 (≈ 18.2 µM) | > 100 | 
23 | C=C(Cc1ccccc1)C(=O)c1cccs1 | 6.3 (≈ 27.6 µM) | > 100 | 100 (≈ 438 µM) | 
24 | C=C(C(=O)c1ccc(Cl)cc1)n1ccccc1=O | 0.8 (≈ 3.08 µM) | 1.6 (≈ 6.16 µM) | 2.5 (≈ 9.63 µM) | 
25 | C=C(C(=O)c1ccccc1)n1ccccc1=O | 1.6 (≈ 7.1 µM) | 6.3 (≈ 28 µM) | 50 (≈ 222 µM) | 
26 | C=C(Cn1ccccc1=O)C(=O)c1ccc(-c2ccccc2)cc1 | 0.8 (≈ 2.54 µM) | 6.3 (≈ 20 µM) | 50 (≈ 159 µM) | 
27 | C=C(C(=O)c1ccc(-c2ccccc2)cc1)n1ccccc1=O | 0.4 (≈ 1.33 µM) | 0.8 (≈ 2.65 µM) | 12.5 (≈ 41.5 µM) | 
28 | C=C(C(=O)c1ccc(Cl)cc1)n1cc(Cl)ccc1=O | 0.8 (≈ 2.72 µM) | 0.8 (≈ 2.72 µM) | 3.1 (≈ 10.5 µM) | 
29 | C=C(Cn1ccccc1=O)C(=O)c1ccsc1 | 6.3 (≈ 25.7 µM) | 50 (≈ 204 µM) | 50 (≈ 204 µM) | 
30 | C=C(C(=O)c1ccc(Cl)cc1)n1cnc2ccccc2c1=O | 0.1 (≈ 0.322 µM) | 0.1 (≈ 0.322 µM) | 0.4 (≈ 1.29 µM) | 
31 | C=C(C(=O)c1ccc(-c2ccccc2)cc1)n1cnc2ccccc2c1=O | 25 (≈ 70.9 µM) | > 100 | > 100 | 
32 | C=C(Cn1cnc2ccccc2c1=O)C(=O)c1ccc(Cl)cc1 | 3.1 (≈ 9.55 µM) | 3.1 (≈ 9.55 µM) | 6.3 (≈ 19.4 µM) | 
33 | C=C(C(=O)Nc1ccc(Cl)cc1)c1ccc(Cl)cc1Cl | > 100 | > 100 | > 100 | 
34 | C=C(C(=O)c1ccccc1)n1cc(Cl)ccc1=O | 3.1 (≈ 11.9 µM) | 6.3 (≈ 24.3 µM) | 25 (≈ 96.3 µM) | 
35 | Clc1ccccc1C(c1ccccc1)(c1ccccc1)n1ccnc1 [CLOTRIMAZOLE] | 0.1 (≈ 0.29 µM) | 1.6 (≈ 4.64 µM) | 1.6 (≈ 4.64 µM) | 
36 | C=C(c1ccccc1OCc1cccc(Cl)c1)n1ccnc1 [CROCONAZOLE] | 0.1 (≈ 0.322 µM) |  | 3.1 (≈ 9.97 µM) | 3.1 (≈ 9.97 µM)
37 | Clc1ccc(COC(Cn2ccnc2)c2ccc(Cl)cc2Cl)cc1 (stereo unspecified) [ECONAZOLE] | 0.1 (≈ 0.262 µM) | 3.1 (≈ 8.12 µM) | 3.1 (≈ 8.12 µM) | 
38 | Clc1ccc(COC(Cn2ccnc2)c2ccc(Cl)cc2Cl)c(Cl)c1 (stereo unspecified) [MICONAZOLE] | 0.1 (≈ 0.24 µM) | 3.1 (≈ 7.45 µM) | 6.3 (≈ 15.1 µM) | 

Further lines, with some results ahead:

Row | MIC (Trichophyton benhamiae) [µg/mL] | MIC (Candida albicans [1]) [µg/mL] | MIC (Aspergillus fumigatus) [µg/mL] | Compound | MIC (Candida albicans [2]) [µg/mL]
39 | 3.1 (≈ 16.4 µM) | 0.8 (≈ 4.23 µM) | 6.3 (≈ 33.3 µM) | C=C(C(=O)c1ccco1)n1cncn1 | 
40 | 3.1 (≈ 11.9 µM) | 3.1 (≈ 11.9 µM) | 100 (≈ 383 µM) | COCC(C(=O)c1ccc(OC)cc1)n1cncn1 (stereo unspecified) | 
41 | 3.1 (≈ 10.7 µM) | 6.3 (≈ 21.7 µM) | 6.3 (≈ 21.7 µM) | C=C(C(=O)c1ccc(Cl)cc1)N1C(=O)C=NC(=O)C1C (stereo unspecified) | 
42 | 1.6 (≈ 6.85 µM) | 0.2 (≈ 0.856 µM) | 6.3 (≈ 27 µM) | C=C(C(=O)c1ccc(Cl)cc1)n1cncn1 | 
43 | 6.3 (≈ 28.1 µM) | 1.6 (≈ 7.14 µM) | 25 (≈ 111 µM) | C=C(C(=O)c1ccc(C#N)cc1)n1cncn1 | 
44 | 3.1 (≈ 22.6 µM) | 12.5 (≈ 91.1 µM) | 25 (≈ 182 µM) | C=C(C(C)=O)n1cncn1 | 
45 | 0.8 (≈ 3.49 µM) | 0.8 (≈ 3.49 µM) | 12.5 (≈ 54.5 µM) | C=C(C(=O)c1ccc(OC)cc1)n1cncn1 | 
46 | 1.6 (≈ 7.8 µM) | 0.4 (≈ 1.95 µM) | 6.3 (≈ 30.7 µM) | C=C(C(=O)c1cccs1)n1cncn1 | 
47 | 1.6 (≈ 5.99 µM) | 0.8 (≈ 2.99 µM) | 25 (≈ 93.6 µM) | C=C(C(=O)c1ccc(Cl)cc1Cl)n1cccn1 | 
48 | 0.2 (≈ 0.726 µM) | 0.4 (≈ 1.45 µM) | 3.1 (≈ 11.3 µM) | C=C(C(=O)c1ccc(-c2ccccc2)cc1)n1cncn1 | 
49 | 6.3 (≈ 25.9 µM) | 12.5 (≈ 51.4 µM) | > 100 | C=C(Cn1cncn1)C(=O)c1ccc(OC)cc1 | 
50 | 6.3 (≈ 35.2 µM) | 0.4 (≈ 2.23 µM) | 6.3 (≈ 35.2 µM) | C=C(C(=O)C(C)(C)C)n1cncn1 | 
51 | 0.4 (≈ 1.31 µM) | 1.6 (≈ 5.22 µM) | 6.3 (≈ 20.6 µM) | C=C(C(=O)c1ccc(OC)cc1)n1cnc2ccccc2c1=O | 
52 | 1.6 (≈ 6.14 µM) | 0.4 (≈ 1.53 µM) | 3.1 (≈ 11.9 µM) | C=C(C(=O)c1ccc(Cl)cc1)n1cnccc1=O | 
53 | 0.4 (≈ 1.38 µM) | 1.6 (≈ 5.53 µM) | 12.5 (≈ 43.2 µM) | C=C(Cn1cncn1)C(=O)c1ccc(-c2ccccc2)cc1 | 
54 | 1.6 (≈ 6.46 µM) | 0.4 (≈ 1.61 µM) | 12.5 (≈ 50.5 µM) | C=C(Cn1cncn1)C(=O)c1ccc(Cl)cc1 | 
55 | 6.3 (≈ 30.7 µM) | 50 (≈ 244 µM) | > 100 | C=C(C(=O)C(C)(C)C)n1ccccc1=O | 
56 | 0.8 (≈ 3.75 µM) | 0.2 (≈ 0.938 µM) | 6.3 (≈ 29.5 µM) | C=C(C(=O)c1ccc(C)cc1)n1cncn1 | 
57 | 1.6 (≈ 11.8 µM) | 25 (≈ 184 µM) | 25 (≈ 184 µM) | C=C(C)C(=O)c1ccco1 | 
58 | 3.1 (≈ 12.5 µM) | 3.1 (≈ 12.5 µM) | 100 (≈ 404 µM) | COc1ccc(C(=O)C(CO)n2cncn2)cc1 (stereo unspecified) | 
59 | 0.8 (≈ 3.68 µM) | 0.4 (≈ 1.84 µM) | 6.3 (≈ 29 µM) | C=C(C(=O)c1ccc(F)cc1)n1cncn1 | 
60 | 12.5 (≈ 45.2 µM) | 12.5 (≈ 45.2 µM) | > 100 | C=C(C(=O)c1ccc(Cl)cc1)N1CC(=O)N=CC1=O | 
61 | 3.1 (≈ 10.4 µM) | 6.3 (≈ 21.1 µM) | 12.5 (≈ 41.8 µM) | C=C(C(=O)c1ccc(Cl)cc1)n1c(O)nc2ccccc21 | 
62 | 6.3 (≈ 28.7 µM) | 12.5 (≈ 57 µM) | 100 (≈ 456 µM) | C=C(Cn1cncn1)C(=O)c1ccsc1 | 
